According to ChEMBL document CHEMBL4406821, “Novel dual inhibitors targeting CDK4 and VEGFR2 synergistically suppressed cancer progression and angiogenesis” (Eur J Med Chem, 2019):
Calls of active or inactive are those of the source. The rule behind the calls is not given here.

Key:
SiHa [1] = assay: Induction of apoptosis in human SiHa cells assessed as decrease in Bcl2 expression at 40 nM incubated for 48 hrs by Western blot analysis; format: functional, cell-based
In short: (§1)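 Cancer cells were exposed to graded concentrations for 48 h, washed three times in PBS and lysed in RIPA buffer. Immunoblots were probed with anti-Rb, anti-phospho-Rb, anti-Ki67 and anti-Bcl-2, each at 1:1000. β-actin served as loading control.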

T47D [2] = assay: Antiproliferative activity against human T47D cells assessed as reduction in cell viability at 40 nM incubated for 48 hrs by EdU staining based laser scanning confocal microscopy; format: functional
In short: (§2)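 Cells, 5×10^4, were seeded in 24-well plates and treated for 48 h. They were then labeled using an EdU Apollo 488 imaging kit with Hoechst 33342 nuclear stain and imaged by laser scanning confocal microscopy. Percent EdU-positive cells = EdU-positive/Hoechst-stained × 100%.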

[3] = target: Glycogen synthase kinase-3 alpha (Homo sapiens) (UniProt P49840); assay: Inhibition of recombinant human GSK3alpha (2 to end residues) at 1 uM using YRRAAVPPSPSLSRHSSPHQS(p) EDEEE as substrate incubated for 40 mins in presence of [gamma-33P]-ATP by scintillation counting method relative to control
In short: (§3)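 Tested at a single 1 uM in an outsourced commercial kinase-profiling panel, read as percent inhibition. Each value is the mean of two independent experiments.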

[4] = Oral bioavailability in Sprague-Dawley rat at 10 mg/kg by HPLC-MS analysis; format: ADME, organism-based; settings: in vivo
[5] = MRT (0 to t) in Sprague-Dawley rat at 10 mg/kg, iv by HPLC-MS analysis; format: ADME, organism-based; settings: in vivo
[6] = target: Mitogen-activated protein kinase 11 (Homo sapiens) (UniProt Q15759); assay: Inhibition of recombinant human full length SAPK2b at 1 uM using myelin basic protein as substrate incubated for 40 mins in presence of [gamma-33P]-ATP by scintillation counting method relative to control
In short: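 Single-point inhibition at 1 uM measured in a commercial kinase profiling panel (KinaseProfiler); each value is the mean of two independent experiments.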

[7] = target: Casein kinase 2 (Homo sapiens) (UniProt P67870+P68400+P19784+Q8NEV1); assay: Inhibition of recombinant full length human CK2 expressed in insect Sf21 cells at 1 uM using CK2 substrate peptide as substrate incubated for 40 mins in presence of [gamma-33P]-ATP by scintillation counting method relative to control
In short: (§4)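 Kinase panel profiling at 1 μM performed by Eurofins KinaseProfiler; percent inhibition reported as mean of two independent experiments.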

T47D [8] = assay: Induction of apoptosis in human T47D cells assessed as decrease in Ki67 expression at 20 to 40 nM incubated for 48 hrs by Western blot analysis; format: functional, cell-based; in short: as §1
[9] = target: Mitogen-activated protein kinase kinase kinase 9 (Homo sapiens) (UniProt P80192); assay: Inhibition of recombinant human MLK1 (134 to 414 residues) at 1 uM using casein as substrate incubated for 40 mins in presence of [gamma-33P]-ATP by scintillation counting method relative to control
[10] = target: Tyrosine-protein kinase Lyn (Homo sapiens) (UniProt P07948); assay: Inhibition of recombinant human full length LYN at 1 uM using poly(Glu, Tyr) 4:1 as substrate incubated for 40 mins in presence of [gamma-33P]-ATP by scintillation counting method relative to control
[11] = target: Death-associated protein kinase 3 (Homo sapiens) (UniProt O43293); assay: Inhibition of recombinant human ZIPK (1 to 290 residues) at 1 uM using KKLNRTLSFAEPG as substrate incubated for 40 mins in presence of [gamma-33P]-ATP by scintillation counting method relative to control
[12] = target: Serine/threonine-protein kinase 32C (Homo sapiens) (UniProt Q86UX6); assay: Inhibition of recombinant human full length STK32C at 1 uM using casein as substrate incubated for 40 mins in presence of [gamma-33P]-ATP by scintillation counting method relative to control
[13] = target: Insulin-like growth factor 1 receptor (Homo sapiens) (UniProt P08069); assay: Inhibition of recombinant activated human IGF1R (959 to end residues) at 1 uM using KKKSPGEYVNIEFG as substrate incubated for 40 mins in presence of [gamma-33P]-ATP by scintillation counting method relative to control; in short: as §4
[14] = Toxicity in NOD/SCID BALB/c mouse xenografted with human SiHa cells assessed as effect on blood parameter by measuring PCT at 40 mg/kg, po administered once two days for 4 times by hematology analyzer; format: organism-based; settings: in vivo
[15] = target: Phosphatidylinositol 4-phosphate 3-kinase C2 domain-containing subunit alpha (Homo sapiens) (UniProt O00443); assay: Inhibition of recombinant human PI3KC2alpha (299 to end residues) at 1 uM using phosphatidylinositol as substrate incubated for 40 mins in presence of [gamma-33P]-ATP by scintillation counting method relative to control; in short: as §3
T47D [16] = assay: Induction of apoptosis in human T47D cells assessed as increase in late apoptotic cells at 20 to 40 nM incubated for 48 hrs by annexin V FITC and propidium iodide staining based flow cytometry; format: functional, cell-based
In short: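 Annexin V-FITC/PI double staining with flow-cytometric readout. MDA-MB-231, T-47D, SiHa and HeLa cells were treated with graded concentrations for 48 h. MDA-MB-231 and T-47D were grown in DMEM and SiHa in 1640 medium, each with 10% FBS and 1% penicillin/streptomycin at 37°C under 5% CO2. Early- and late-stage apoptotic fractions were scored.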

[17] = target: [Pyruvate dehydrogenase (acetyl-transferring)] kinase isozyme 4, mitochondrial (Homo sapiens) (UniProt Q16654); assay: Inhibition of recombinant human full length PDHK4 at 1 uM using KKKYHGHSMSDPGVSYRT as substrate incubated for 40 mins in presence of [gamma-33P]-ATP by scintillation counting method relative to control; in short: as §3
[18] = Toxicity in BALB/c mouse assessed as effect on blood parameter by measuring hematocrit at 40 mg/kg, po administered once two days for 4 times by hematology analyzer; settings: in vivo
HeLa = assay: Antiproliferative activity against human HeLa cells assessed as reduction in cell viability at 40 to 80 nM incubated for 48 hrs by EdU staining based laser scanning confocal microscopy; format: functional; in short: as §2
[19] = target: Serine/threonine-protein kinase PAK 5 (Homo sapiens) (UniProt Q9P286); assay: Inhibition of recombinant human PAK5 (425 to end residues) at 1 uM using RRRLSFAEPG as substrate incubated for 40 mins in presence of [gamma-33P]-ATP by scintillation counting method relative to control
[20] = target: Serine/threonine-protein kinase Nek9 (Homo sapiens) (UniProt Q8TD19); assay: Inhibition of recombinant human NEK9 (1 to 324 residues) at 1 uM using myelin basic protein as substrate incubated for 40 mins in presence of [gamma-33P]-ATP by scintillation counting method relative to control
SiHa [21] = assay: Antitumor activity against human SiHa cells xenografted in NOD/SCID BALB/c mouse assessed as tumor growth inhibition at 10 to 40 mg/kg, po administered for 21 days; format: functional, organism-based

Chain of Mitogen-activated protein kinase 11 (Homo sapiens) (Q15759 whole entry): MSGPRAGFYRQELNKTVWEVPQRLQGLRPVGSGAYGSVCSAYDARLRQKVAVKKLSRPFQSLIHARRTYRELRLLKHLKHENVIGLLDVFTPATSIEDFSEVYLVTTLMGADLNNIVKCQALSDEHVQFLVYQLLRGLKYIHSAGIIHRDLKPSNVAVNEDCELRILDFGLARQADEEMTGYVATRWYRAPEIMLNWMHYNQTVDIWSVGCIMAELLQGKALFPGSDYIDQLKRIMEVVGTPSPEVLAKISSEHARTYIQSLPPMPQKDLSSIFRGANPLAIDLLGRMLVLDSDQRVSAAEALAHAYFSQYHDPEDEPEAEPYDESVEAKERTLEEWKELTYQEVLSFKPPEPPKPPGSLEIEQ
Chain of Mitogen-activated protein kinase kinase kinase 9 (Homo sapiens) (P80192 whole entry, looked up, the tested form may be a part): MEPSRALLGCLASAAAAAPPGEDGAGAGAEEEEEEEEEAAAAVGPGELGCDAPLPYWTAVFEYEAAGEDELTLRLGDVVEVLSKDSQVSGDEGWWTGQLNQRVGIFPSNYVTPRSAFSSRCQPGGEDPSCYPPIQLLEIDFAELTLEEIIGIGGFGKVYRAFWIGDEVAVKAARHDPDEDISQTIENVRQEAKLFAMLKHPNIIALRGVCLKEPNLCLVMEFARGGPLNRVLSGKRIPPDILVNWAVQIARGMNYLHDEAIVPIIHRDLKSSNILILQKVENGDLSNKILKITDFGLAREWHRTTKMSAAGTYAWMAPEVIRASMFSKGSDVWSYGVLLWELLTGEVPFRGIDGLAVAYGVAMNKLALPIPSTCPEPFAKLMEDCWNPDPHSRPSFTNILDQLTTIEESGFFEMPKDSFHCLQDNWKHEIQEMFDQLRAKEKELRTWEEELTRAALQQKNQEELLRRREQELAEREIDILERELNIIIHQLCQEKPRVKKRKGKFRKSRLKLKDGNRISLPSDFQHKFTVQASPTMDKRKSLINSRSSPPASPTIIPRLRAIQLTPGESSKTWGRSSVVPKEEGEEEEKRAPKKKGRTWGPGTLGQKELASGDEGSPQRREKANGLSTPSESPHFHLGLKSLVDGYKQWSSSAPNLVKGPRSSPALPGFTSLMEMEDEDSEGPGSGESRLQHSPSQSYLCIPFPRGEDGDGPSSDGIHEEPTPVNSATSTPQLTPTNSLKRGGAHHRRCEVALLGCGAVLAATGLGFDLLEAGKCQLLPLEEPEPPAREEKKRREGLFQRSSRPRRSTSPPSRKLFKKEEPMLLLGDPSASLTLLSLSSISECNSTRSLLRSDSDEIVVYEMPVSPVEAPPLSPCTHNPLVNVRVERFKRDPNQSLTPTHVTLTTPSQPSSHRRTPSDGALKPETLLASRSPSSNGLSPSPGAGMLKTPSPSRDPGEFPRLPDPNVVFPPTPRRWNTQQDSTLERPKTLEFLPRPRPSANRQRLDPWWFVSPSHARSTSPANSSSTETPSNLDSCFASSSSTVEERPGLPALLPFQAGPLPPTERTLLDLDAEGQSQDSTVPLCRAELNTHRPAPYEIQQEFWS
Chain of Insulin-like growth factor 1 receptor (Homo sapiens) (P08069 31-736 limits assumed): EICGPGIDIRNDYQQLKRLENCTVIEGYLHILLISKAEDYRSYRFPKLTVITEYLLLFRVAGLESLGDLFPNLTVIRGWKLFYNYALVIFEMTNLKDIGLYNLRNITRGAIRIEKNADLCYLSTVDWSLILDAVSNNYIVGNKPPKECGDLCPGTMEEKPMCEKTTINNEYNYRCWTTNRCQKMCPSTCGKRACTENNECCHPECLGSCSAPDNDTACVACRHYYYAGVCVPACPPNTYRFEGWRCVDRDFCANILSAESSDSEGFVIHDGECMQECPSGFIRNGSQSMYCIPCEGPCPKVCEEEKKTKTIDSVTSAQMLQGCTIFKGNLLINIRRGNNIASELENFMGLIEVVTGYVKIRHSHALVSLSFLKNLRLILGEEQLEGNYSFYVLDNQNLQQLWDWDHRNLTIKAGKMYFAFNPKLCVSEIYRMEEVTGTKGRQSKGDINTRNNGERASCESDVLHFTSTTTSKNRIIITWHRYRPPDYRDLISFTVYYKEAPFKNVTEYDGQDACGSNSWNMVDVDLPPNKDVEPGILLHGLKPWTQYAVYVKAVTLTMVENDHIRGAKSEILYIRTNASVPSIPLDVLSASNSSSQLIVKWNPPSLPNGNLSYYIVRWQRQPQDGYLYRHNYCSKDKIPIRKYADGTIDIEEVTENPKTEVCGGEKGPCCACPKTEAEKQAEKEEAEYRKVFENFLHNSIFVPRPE
Chain of Insulin-like growth factor 1 receptor (Homo sapiens) (P08069 741-1367 limits assumed): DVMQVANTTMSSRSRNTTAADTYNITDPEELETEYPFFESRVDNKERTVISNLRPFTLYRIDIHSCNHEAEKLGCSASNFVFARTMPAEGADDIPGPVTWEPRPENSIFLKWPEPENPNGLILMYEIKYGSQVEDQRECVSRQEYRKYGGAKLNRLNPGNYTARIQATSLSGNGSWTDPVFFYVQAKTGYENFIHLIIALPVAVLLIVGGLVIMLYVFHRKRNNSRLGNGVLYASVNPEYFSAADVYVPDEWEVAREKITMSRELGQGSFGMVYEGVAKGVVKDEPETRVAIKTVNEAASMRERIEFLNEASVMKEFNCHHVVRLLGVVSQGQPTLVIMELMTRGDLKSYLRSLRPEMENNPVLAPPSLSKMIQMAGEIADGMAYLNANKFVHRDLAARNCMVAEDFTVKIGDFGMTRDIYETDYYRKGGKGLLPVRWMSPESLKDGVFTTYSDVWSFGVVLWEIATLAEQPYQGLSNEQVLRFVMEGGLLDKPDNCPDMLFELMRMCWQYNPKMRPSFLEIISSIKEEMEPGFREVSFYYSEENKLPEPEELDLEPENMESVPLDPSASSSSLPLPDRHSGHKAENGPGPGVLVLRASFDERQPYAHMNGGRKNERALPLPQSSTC
Chain of [Pyruvate dehydrogenase (acetyl-transferring)] kinase isozyme 4, mitochondrial (Homo sapiens) (Q16654 whole entry, looked up): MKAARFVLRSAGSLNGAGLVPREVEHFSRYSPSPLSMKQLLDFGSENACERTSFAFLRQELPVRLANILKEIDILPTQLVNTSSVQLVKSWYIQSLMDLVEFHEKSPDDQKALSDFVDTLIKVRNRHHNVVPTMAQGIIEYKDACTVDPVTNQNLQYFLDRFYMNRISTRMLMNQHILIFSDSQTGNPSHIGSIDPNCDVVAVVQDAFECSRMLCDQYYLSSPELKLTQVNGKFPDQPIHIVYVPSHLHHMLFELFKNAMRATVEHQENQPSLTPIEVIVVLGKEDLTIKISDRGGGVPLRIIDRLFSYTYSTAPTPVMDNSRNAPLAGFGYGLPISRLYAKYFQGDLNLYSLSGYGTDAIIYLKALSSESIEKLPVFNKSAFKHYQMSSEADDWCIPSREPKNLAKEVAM
Chain of Serine/threonine-protein kinase PAK 5 (Homo sapiens) (Q9P286 whole entry, looked up, the tested form may be a part): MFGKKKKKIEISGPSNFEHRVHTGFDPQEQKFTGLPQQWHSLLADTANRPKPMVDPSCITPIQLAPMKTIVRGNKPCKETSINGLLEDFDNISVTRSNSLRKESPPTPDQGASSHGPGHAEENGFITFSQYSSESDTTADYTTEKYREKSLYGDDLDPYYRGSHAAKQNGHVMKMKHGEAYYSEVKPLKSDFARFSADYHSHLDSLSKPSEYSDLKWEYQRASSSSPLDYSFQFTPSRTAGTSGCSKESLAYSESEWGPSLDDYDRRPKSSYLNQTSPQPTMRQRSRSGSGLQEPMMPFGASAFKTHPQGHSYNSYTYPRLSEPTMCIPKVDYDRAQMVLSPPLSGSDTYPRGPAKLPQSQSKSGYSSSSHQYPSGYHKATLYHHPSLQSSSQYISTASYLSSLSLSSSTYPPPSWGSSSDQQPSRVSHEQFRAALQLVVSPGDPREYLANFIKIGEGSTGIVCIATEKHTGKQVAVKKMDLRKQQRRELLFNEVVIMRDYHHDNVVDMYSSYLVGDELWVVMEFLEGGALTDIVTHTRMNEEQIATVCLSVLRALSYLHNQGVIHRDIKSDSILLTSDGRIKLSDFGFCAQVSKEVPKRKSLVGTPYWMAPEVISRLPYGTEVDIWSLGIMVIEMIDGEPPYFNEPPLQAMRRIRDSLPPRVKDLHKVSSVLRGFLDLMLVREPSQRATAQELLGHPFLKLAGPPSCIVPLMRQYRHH
Chain of Tyrosine-protein kinase Lyn (Homo sapiens) (P07948 2-512 limits assumed): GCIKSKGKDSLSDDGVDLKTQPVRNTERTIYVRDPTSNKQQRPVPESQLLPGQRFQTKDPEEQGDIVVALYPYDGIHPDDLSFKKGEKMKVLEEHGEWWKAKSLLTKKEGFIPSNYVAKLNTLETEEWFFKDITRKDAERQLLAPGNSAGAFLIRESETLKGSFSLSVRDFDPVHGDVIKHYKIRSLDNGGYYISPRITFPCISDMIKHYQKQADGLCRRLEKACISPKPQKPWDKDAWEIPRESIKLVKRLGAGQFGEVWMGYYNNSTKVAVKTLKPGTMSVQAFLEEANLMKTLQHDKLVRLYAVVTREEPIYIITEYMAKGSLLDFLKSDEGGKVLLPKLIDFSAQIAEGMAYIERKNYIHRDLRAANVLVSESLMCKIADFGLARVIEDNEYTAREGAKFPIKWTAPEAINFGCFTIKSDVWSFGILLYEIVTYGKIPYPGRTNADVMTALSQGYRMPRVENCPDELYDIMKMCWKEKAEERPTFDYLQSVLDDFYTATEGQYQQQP
Chain of Death-associated protein kinase 3 (Homo sapiens) (O43293 whole entry, looked up, the tested form may be a part): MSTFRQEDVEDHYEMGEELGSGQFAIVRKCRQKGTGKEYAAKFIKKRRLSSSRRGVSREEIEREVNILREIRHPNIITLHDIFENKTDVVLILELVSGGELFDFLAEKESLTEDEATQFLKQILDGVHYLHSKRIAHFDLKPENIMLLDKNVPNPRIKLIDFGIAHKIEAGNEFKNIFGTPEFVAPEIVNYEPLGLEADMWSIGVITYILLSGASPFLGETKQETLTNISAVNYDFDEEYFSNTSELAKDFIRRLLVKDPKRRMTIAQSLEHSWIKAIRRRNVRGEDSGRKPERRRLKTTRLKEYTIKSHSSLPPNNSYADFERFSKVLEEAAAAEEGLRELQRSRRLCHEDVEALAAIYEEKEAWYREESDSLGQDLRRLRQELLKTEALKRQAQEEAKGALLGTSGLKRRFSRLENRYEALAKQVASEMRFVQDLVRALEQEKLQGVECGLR

**Q.** With `COc1cc2nccc(Oc3ccc(NC(=O)C4(C(=O)Nc5ccc(F)cc5)CC4)cc3)c2cc1OC` [CABOZANTINIB] as the compound, how does the Activity (SiHa [1]) read?
**A.** Active

**Q.** What about the inhibition (T47D [2]) of the same compound?
**A.** Active

**Q.** With `Cc1ccc(NC(=O)C2(C(=O)Nc3ccc(Nc4ncc(F)c(-c5cc(F)c6nc(C)n(C(C)C)c6c5)n4)cc3)CC2)cc1` as the compound, how does the inhibition [3] read?
**A.** 0%

**Q.** What about the bioavailability [4] of the same compound?
**A.** 60%

**Q.** And the MRT last [5]?
**A.** 2 h

**Q.** And the inhibition [6]?
**A.** 0%

**Q.** And the inhibition [7]?
**A.** 56%

**Q.** What about the Activity (T47D [8]) of the same compound?
**A.** Active

**Q.** And the inhibition [9]?
**A.** 1%

**Q.** What about the inhibition [10] of the same compound?
**A.** 58%

**Q.** And the inhibition [11]?
**A.** 12%

**Q.** And the inhibition [12]?
**A.** 5%

**Q.** What about the inhibition [13] of the same compound?
**A.** 37%

**Q.** And the Activity [14]?
**A.** Non-Toxic

**Q.** What about the inhibition [15] of the same compound?
**A.** 0%

**Q.** What about the Activity (T47D [16]) of the same compound?
**A.** Active

**Q.** What about the inhibition [17] of the same compound?
**A.** 0%

**Q.** What about the Activity [18] of the same compound?
**A.** Non-Toxic

**Q.** And the inhibition (HeLa)?
**A.** Active

**Q.** And the inhibition [19]?
**A.** 28%

**Q.** And the inhibition [20]?
**A.** 71%

**Q.** What about the TGI (SiHa [21]) of the same compound?
**A.** Active
